CHT PAM: allosterically activates the human high affinity choline transporter. B-score at 10 µM. hit rate 0.49% among 310,000. CHT-expressing cells, membrane potential dye, choline EC20; stronger effect = higher value; LV-AA mutant CHT in HEK293 cells. Q9GZV3;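 active means initial fluorescence not abnormally high and integrated response B-score, plate-corrected, over 3 SD above library mean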
CHT inh: inhibits the human high affinity choline transporter; Q9GZV3; CHT-expressing cells, membrane potential dye, choline response; stronger effect = lower value; B-score at 10 µM; hit rate 0.86% among 310,000; AID 488975;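 active means B-score over 3 SD under the library average, and starting fluorescence ratio not unusually high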;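 further: choline stimulus applied at its EC90 after an EC20 pre-addition; B-score computed on integrated fluorescence ratio after choline addition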
Rad51 HR inh: blocks human Rad51 in homologous recombination. AID 1385. hit rate 0.085% among 200,000. Q06609. hRad51 DNA strand exchange, fluorescence dequenching. inhibition, % at 10 µM;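 active means inhibition above 40% at the single screening dose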
Target sequence (Q06609 whole entry, looked up): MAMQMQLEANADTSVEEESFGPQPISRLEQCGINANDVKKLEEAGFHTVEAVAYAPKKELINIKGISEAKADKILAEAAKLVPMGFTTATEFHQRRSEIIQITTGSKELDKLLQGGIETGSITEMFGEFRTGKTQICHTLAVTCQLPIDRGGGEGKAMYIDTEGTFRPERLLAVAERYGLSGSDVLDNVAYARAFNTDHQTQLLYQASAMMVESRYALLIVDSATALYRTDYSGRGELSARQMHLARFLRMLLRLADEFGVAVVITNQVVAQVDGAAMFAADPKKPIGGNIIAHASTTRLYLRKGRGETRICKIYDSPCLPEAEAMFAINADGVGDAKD
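Test system – preformed human Rad51 ssDNA filaments · Reagent – Donor/quencher-labelled 47-bp dsDNA substrate · Incubation – 37 °C 15-min filament assembly, 30-min compound preincubation, 15-min exchange · Signal – FRET fluorescence dequenching, excitation 485 nm, emission 520 nm · Read-out – percent inhibition from fluorescence, normalised to plate control and blank means · Benchmarks – plate control and blank wells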
KCC2 mod: KCC2 (human) Cl- transport modulation | KCC2 cells, thallium flux FluoZin-2 fluorescence | B-score of Tl+ flux slope (higher = more flux/activation; lower = inhibition) at 10 µM | hit rate 2.2% among 190,000 | AID 1456;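 active means thallium flux slope and its plate-corrected score both differing from the plate sample mean at a set confidence after two filtering rounds, in either direction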;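 further: slope of fluorescence scaled to starting intensity during 10 to 20 s after thallium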
Hits are given with their value; . = inactive; / = no result given. The list is not random: actives were taken first. Their share in the collection is about 2.6%.

SMILES	CHT PAM	CHT inh	Rad51 HR inh	KCC2 mod
O=S(=O)(Nc1ccccc1N1CCCCC1)c1ccc(Cl)s1	.	.	.	12
CCS(=O)(=O)C1=NN2C(=N)/C(=C\c3ccc(OS(=O)(=O)c4ccccc4)c(OC)c3)C(=O)N=C2S1	.	-5.4	/	/
CN(C1CCCCC1)S(=O)(=O)c1ccc(NC(=S)NC(=O)c2cccs2)cc1	.	.	.	17
Cc1ccc(N2CCN(C(=O)c3ccccc3)CC2)c(C)c1	.	.	.	.
Cc1ccc(S(=O)(=O)Oc2ccc(/C=C3\C(=N)N4N=C(S(C)(=O)=O)SC4=NC3=O)cc2)cc1	.	-6.4	/	/
CC(C)c1nnc(NC(=O)Cc2ccc(Br)cc2)s1	.	.	.	.
Cc1ccc(/C=N/NC(=S)N2CCOCC2)cc1	.	.	.	32
CN(C)CCCN1C(=O)c2oc3ccccc3c(=O)c2C1c1cccs1 (stereo not drawn)	.	.	.	7.3
Cc1c(Cc2ccc3c(c2)OCO3)sc(NC(=O)c2ccc3ccccc3c2)c1C(N)=O	.	-6.6	.	.
Cc1ccc(-c2cc(C(F)F)n3ncc(C(=O)N4CCCCC4c4cccnc4)c3n2)cc1 (stereo not drawn)	.	.	.	.
CC(C)(C)NC(=O)C(c1ccccn1)N(C(=O)c1csnn1)C1CCCC1 (stereo not drawn)	.	.	.	.
O=C(COc1ccc(Cl)cc1Cl)NC(=S)N1CCCc2ccccc21	.	.	.	21
Cc1cc(NCCN2CCOCC2)n2ncc(-c3ccc(Cl)cc3)c2n1	/	/	/	4.8
Cc1cc(C)n(CCC(=O)Nc2ccc(-c3ccno3)cc2)n1	.	.	/	/
CCOc1ccc(NC(=S)N=Nc2c(O)[nH]c3ccccc23)cc1	.	.	.	4.4
CCC(C)(C)n1nnnc1C(C(C)C)N1CCN(C)CC1 (stereo not drawn)	.	.	.	/
Cc1cc(C(=O)NCC(=O)Nc2c(C)cccc2C)c(C)o1	.	.	/	/
Cc1ccc(N(CC(O)CON=C2c3ccccc3-c3ccccc32)S(C)(=O)=O)cc1 (stereo not drawn)	.	.	.	/
O=C(NNc1ccccc1Br)C(=O)n1ccc2ccccc21	.	.	.	12
Cc1ccc(S(=O)(=O)/N=C2/NC(=O)/C(=C/c3ccncc3)S2)cc1	.	-5.3	.	.
Cc1ccc(C(=O)Cn2c(C(=O)OCCO)cc3ccccc32)cc1	.	.	/	/
O=C(Nc1ccc(F)cc1)C(=O)c1c(O)[nH]c2ccc([N+](=O)[O-])cc12	.	.	.	.
NS(=O)(=O)c1ccc(CCNC(=O)CNC(=O)c2ccc(Oc3ccccc3)cc2)cc1	.	.	/	/
C=CCC1(CC=C)CCCN1Cc1nc(COc2ccccc2)no1	.	.	/	.
O=c1c2cc(Cl)ccc2nc(-c2ccc(Cl)c(Cl)c2)n1O	.	-7	.	/
SMILES	CHT PAM	CHT inh	Rad51 HR inh	KCC2 mod
COc1cccc2c1C(=O)c1c(O)c3c(c(O)c1C2=O)C[C@@](O)(C(=O)CO)C[C@@H]3O[C@H]1C[C@H](N)[C@H](O)[C@H](C)O1	.	.	66	.
CCOc1ccc2nc(N3C(=O)/C(=C/c4ccccc4)NC3=S)sc2c1	.	.	.	62
Cc1c(C(=O)NC(=S)NCC(C)C)oc2ccccc12	.	.	/	.
COc1cc2c(cc1OC)C(c1ccc(-c3ccccc3Cl)o1)=NCC2	6.6	.	.	.
CCN(CC)CCNS(=O)(=O)c1ccc(OC)c(Br)c1	.	.	.	.
S=C(N/N=C/c1ccc(Cl)cc1)N1CCOCC1	.	.	.	41
CCOC(=O)C1=C(O)c2ccccc2C(=O)/C1=C\c1ccc(C)cc1	.	.	.	3.3
Cn1c(SCc2nc3ccccc3c(=O)[nH]2)nc2ccccc21	.	.	.	.
O=C(Nc1nnc(-c2ccc3c(c2)CCCC3)o1)c1ccccc1Cl	.	.	.	50
O=C(NC(=S)NCCN1CCOCC1)c1ccc(F)cc1	.	.	.	.
COc1ccc(CCN(C)C2CCCN(C(=O)Cn3cnnn3)C2)cc1OC (stereo not drawn)	.	.	/	/
CC1(C)Cc2c(sc3[nH]c(=S)n(Cc4ccco4)c(=O)c23)CO1	.	.	.	9
O=C(NC(=S)Nc1ccccc1)c1csnn1	.	.	.	43
COc1ccc(C(=O)c2ncc(C(F)(F)F)cc2Cl)cc1	.	.	.	/
O=C(NC(=S)Nc1ccc(C(F)(F)F)cc1)c1csnn1	.	.	.	67
O=C(CN1C(=O)NC2(CCCc3ccccc32)C1=O)c1ccc(Br)cc1 (stereo not drawn)	.	.	/	/
Cc1ccc(N2CC(C(=O)NCc3ccco3)CC2=O)cc1Cl (stereo not drawn)	.	.	/	/
CC(C)c1nc2sc3c(=S)nc[nH]c3c2c2c1CCC2	.	.	/	159
O=C(Nc1nnc(-c2ccccc2)o1)c1cc(Cl)sc1Cl	.	.	.	60
O=C(CSCc1ccccc1)N=Nc1c(O)[nH]c2ccccc12	.	.	/	8.6
Cc1cc(N)ccc1N1CCCC1	.	.	60	/
CCN(c1ccccc1)S(=O)(=O)c1cc([N+](=O)[O-])ccc1N	.	.	/	.
CCOC(=O)C(C)On1c(-c2ccc(Cl)cc2)nc2ccc([N+](=O)[O-])cc21 (stereo not drawn)	.	.	.	.
CC1CCCN(C(=O)c2cc(S(=O)(=O)N3CCCCC3)c[nH]2)C1 (stereo not drawn)	.	.	/	/
COc1ccc2nc(N3C(=O)/C(=C/c4ccccc4)NC3=S)sc2c1	.	.	.	76
SMILES	CHT PAM	CHT inh	Rad51 HR inh	KCC2 mod
C[C@H](CCC(=O)O)[C@H]1CC[C@H]2[C@@H]3CC[C@@H]4C[C@H](O)CC[C@]4(C)[C@H]3C[C@H](O)[C@]12C	.	-6.5	.	/
CC(C)CNC(=S)NC(=O)c1ccc(F)cc1	.	.	.	18
CCc1ccc(-c2nc(CN3CCC(C(=O)N4CCN(c5ccccc5)CC4)CC3)c(C)o2)cc1	.	.	.	2
CCc1nc2ccccc2c(C(=O)Nc2ccc(F)cc2)c1C	.	.	/	/
COc1ccc(N(C(=O)c2ccco2)S(=O)(=O)c2cccs2)cc1	.	.	.	-2.8
O=C(Oc1c(Cl)cc(Cl)c2cccnc12)c1cccc([N+](=O)[O-])c1	.	.	.	51
COc1ccc(/C=C\c2cc(OC)c(OC)cc2CC[N+](C)(C)C)cc1OC	10	.	.	.
NCC1CCC(C(=O)Oc2ccc(CCC(=O)O)cc2)CC1 (stereo not drawn)	.	.	.	/
Cc1c(NC(=S)NC(=O)c2sc3ccccc3c2Cl)cccc1C(=O)O	.	.	.	.
Cc1nc2ncnn2c(N2CCN(S(=O)(=O)c3ccc(Br)cc3)CC2)c1C	.	.	.	/
Cc1ccc(-n2[nH]c(C)c(/C=N/NC(=O)c3ccc([N+](=O)[O-])cc3)c2=O)c(C)c1	7.5	.	/	.
CCc1nnc(NC(=O)CSc2nnc(COc3cccc(C)c3)o2)s1	.	.	.	.
COc1cc(/C=C2\C(=N)N3N=C(S(C)(=O)=O)SC3=NC2=O)ccc1OS(=O)(=O)c1ccccc1	.	.	/	/
Cc1ccc(N2CCN(C(=O)c3cc(C(=O)c4ccccc4C)c[nH]3)CC2)c(C)c1	.	.	43	.

Screening results (PubChem BioAssay)
